Assay outcomes: PubChem BioAssay, several laboratories
Arbovirus inh: blocks arbovirus infection; actives 0.37% (n = 200,000); inhibition, % at 10 µM; arbovirus infection cell-based antiviral screen; in the data active = inhibition above about 30%
Diaph inh CS: diaphorase inhibition or chemical oxidation counter-screen; actives 0.69% (n = 190,000); diaphorase resazurin-to-resorufin fluorescence, NADH, 16 min; bacterial (C. kluyveri) enzyme, not human; inhibition, % at 20 µM;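 active = primary screen inhibition at 20 µM above a set limit, cut at about 50% in these data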
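Benchmarks: positive control wells lacking NADH, neutral wells with DMSO only. System: bacterial diaphorase enzyme (C. kluyveri). Input: 0.14 U/mL diaphorase, enzyme working solution. Detection: resorufin fluorescence, excitation 544 nm, emission 590 nm. Times: 16-min room-temperature incubation before reading.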
Diaph act CS: activates diaphorase or chemically reduces, flagging diaphorase assay artifacts; Diaphorase/resazurin coupled assay, resorufin fluorescence, 16 min; active compounds read high; 1 = vehicle wells, 0 = NADH-free wells; activation factor at 20 µM; actives 0.005% (n = 190,000); AID 1229;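 active = diaphorase activity raised at least twofold by the compound at 20 µM; inactive = activation factor below 2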
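Test system: Clostridium kluyveri diaphorase, purified enzyme; input: enzyme 0.07 U/mL final; buffer or medium: 50 mM HEPES pH 7.4 with 4.542 mM MgCl2, 0.005% Tween 20; also added: 0.114 mM NADH and 0.1 mM resazurin, final amounts; schedule: 16 min enzyme reaction, ambient temperature; technique: fluorescence of resorufin, 544 nm excitation, 590 nm emission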
G6PDH counter: counter-screen for G6PDH assay hits: L. mesenteroides G6PDH inhibition. Purified L. mesenteroides G6PDH, diaphorase/resazurin coupled fluorescence, 45 min. actives 0.12% (n = 200,000). inhibition, % at 5 µM. AID 1020; in the data active = inhibition above about 50%
HKDC1 inh: inhibitors of human hexokinase HKDC1; recombinant HKDC1, G6PDH/diaphorase resazurin coupled fluorescence; actives 0.16% (n = 340,000); inhibition, % at 20 µM; Q2TB90;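 active = inhibition above about 35% when tested at 20 µM, limit read from the data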
Target sequence (Q2TB90 whole entry, looked up): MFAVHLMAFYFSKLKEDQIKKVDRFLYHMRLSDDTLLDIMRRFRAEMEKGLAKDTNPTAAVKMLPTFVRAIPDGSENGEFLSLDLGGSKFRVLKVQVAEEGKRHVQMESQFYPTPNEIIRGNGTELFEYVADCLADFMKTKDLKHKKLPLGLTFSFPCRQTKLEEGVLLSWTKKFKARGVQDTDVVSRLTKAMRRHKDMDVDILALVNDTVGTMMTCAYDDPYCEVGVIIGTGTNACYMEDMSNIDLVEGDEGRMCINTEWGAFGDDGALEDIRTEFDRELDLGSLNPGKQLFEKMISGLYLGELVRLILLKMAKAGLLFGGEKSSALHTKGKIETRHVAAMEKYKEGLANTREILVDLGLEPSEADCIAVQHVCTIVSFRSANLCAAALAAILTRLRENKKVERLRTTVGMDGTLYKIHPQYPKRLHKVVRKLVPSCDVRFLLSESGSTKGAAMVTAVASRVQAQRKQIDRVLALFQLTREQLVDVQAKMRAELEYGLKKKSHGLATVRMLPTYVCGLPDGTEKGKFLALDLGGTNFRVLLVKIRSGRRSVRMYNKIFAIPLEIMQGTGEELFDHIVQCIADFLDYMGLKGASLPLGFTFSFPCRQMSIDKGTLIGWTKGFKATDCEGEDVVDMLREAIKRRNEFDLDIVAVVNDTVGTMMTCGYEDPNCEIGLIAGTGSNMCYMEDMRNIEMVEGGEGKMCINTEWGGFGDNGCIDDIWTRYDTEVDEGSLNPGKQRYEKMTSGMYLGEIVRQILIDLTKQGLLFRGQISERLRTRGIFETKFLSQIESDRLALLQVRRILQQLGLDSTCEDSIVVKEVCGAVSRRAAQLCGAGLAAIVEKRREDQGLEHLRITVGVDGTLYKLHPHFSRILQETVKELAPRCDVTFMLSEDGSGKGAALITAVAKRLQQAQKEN
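Test system: recombinant HKDC1 (HK5) hexokinase enzyme, produced in-house / Doses: 20 µM test compound, 1% DMSO / Timing: 90 min, room temperature / Detection: G6PDH/diaphorase-coupled fluorescence, 1 mM NADP, 100 µM resazurin, 525/613 nm / Control set: DMSO wells with and without enzyme mix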
HKDC1 act conf2: confirmation of human HKDC1 activators; recombinant HKDC1, G6PDH/diaphorase resazurin fluorescence; active compounds read low; inhibition, % at 20 µM; shares compounds with HKDC1 inh; actives 14% (n = 740); AID 504708;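 active = inhibition at or below a set negative limit, negative inhibition meaning the enzyme was activated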
A number is an active result; - = inactive; . = not tested or not shown. Most compounds without a hit are left out; they make up all but 0.74% or so of the library.

SMILES	Arbovirus inh	Diaph inh CS	Diaph act CS	G6PDH counter	HKDC1 inh	HKDC1 act conf2
CC(=O)N1CCN(CC(=O)Nc2ccccc2C(=O)Nc2ccccc2)CC1	.	.	.	.	-	.
CCN(CC(=O)Nc1ccc(NC(C)=O)cc1)C(=O)c1ccc(COc2ccc(C(C)(C)C)cc2)cc1	.	.	.	.	-	.
CCN1CCN(c2cc3c(nn2)Oc2ccccc2N3C)CC1	-	-	-	-	-	-
COc1ccc(Cn2c(C3CCCCC3)nc3c(c(=O)c4ccccc4n3C)c2=O)cc1	.	.	.	.	-	.
CSc1nc(N(C)CCO)c2sc3nc(-c4ccco4)c4c(c3c2n1)CCC4	-	-	-	-	47	-
N=C1/C(=C\c2ccc(-c3cccc(Cl)c3)o2)C(=O)N=C2SC=C(c3ccccc3)N12	-	-	-	-	-	.
O=C(C1=C(O)C(=O)N(c2nc3ccc(Cl)cc3s2)C1c1ccco1)c1ccco1 (stereo not drawn)	.	.	.	.	36	-
CCC(C)C(N)C1=NC(C(=O)N[C@@H](CC(C)C)C(=O)N[C@H](CCC(=O)[O-])C(=O)N[C@H](C(=O)N[C@H]2CCCCNC(=O)[C@H](CC(N)=O)NC(=O)[C@@H](CC(=O)[O-])NC(=O)[C@H](Cc3cnc[nH]3)NC(=O)[C@@H](Cc3ccccc3)NC(=O)[C@H]([C@@H](C)CC)NC(=O)[C@@H](CCCN)NC2=O)[C@@H](C)CC)CS1.[Zn+2] (stereo partly drawn)	.	.	.	.	92	-
CCOC(=O)/C(=C\c1cccnc1)C(=O)c1cc(C(C)=O)c(Nc2ccccc2)s1	-	-	-	-	42	-
COc1ccc(CCN=C(NS(=O)(=O)c2ccccc2)c2ccccc2)cc1OC	-	-	-	-	-	.
COc1cc(OC)c(C(=O)OCC(=O)N2CCN(S(=O)(=O)c3ccc(C)cc3C)CC2)cc1OC	.	.	.	.	-	.
CCC1(C)N=c2c(c(=O)n(C)c(=O)n2C)=NO1 (stereo not drawn)	-	-	-	-	-	.
Cn1c2ccccc2c(=O)c2c(=O)n(C3CCCCCC3)c(C3CCCCC3)nc21	-	-	-	-	-	-
Oc1ccc(CN2CCN(Cc3ccccc3)CC2)c2cccnc12	-	.	.	.	-	.
NC(CSC(c1ccccc1)(c1ccccc1)c1cccc2ccccc12)C(=O)O (stereo not drawn)	.	.	.	.	35	-
Cc1cc(=O)[nH]c(NN=C2CCCCC2C)n1 (stereo not drawn)	.	.	.	.	-	.
Cc1cc(C)c2c(=O)[nH]cnc2n1	-	-	-	-	64	-
COc1ccccc1NS(=O)(=O)c1ccc(NN=C2CCCCC2)c([N+](=O)[O-])c1	-	-	-	-	-	.
CCOC(=O)c1c(NC(=O)CSc2ncn[nH]2)sc(C(=O)NC)c1C	.	.	.	.	-	.
CCc1nc2c(c(=O)c3ccccc3n2C)c(=O)n1C1CCCCCC1	-	-	-	-	-	.
CCCC(=O)NC1=C(Cl)C(=O)c2ccccc2C1=O	.	.	.	.	60	-
Cc1ccc2c(c1)nnn2C1CCN(C(=O)NCc2ccccc2)CC1	-	-	-	-	-	.
Oc1ccc(C=Nc2cccc3ncccc23)c(O)c1	-	-	-	-	-	.
Cn1c(Oc2ccccc2NCc2cccc(Br)c2)cc(=O)n(C)c1=O	-	-	-	-	-	.
Cc1ccc(/C=C2\SC(=S)N(CCC(=O)N3CCOCC3)C2=O)cc1	.	.	.	.	-	.
SMILES	Arbovirus inh	Diaph inh CS	Diaph act CS	G6PDH counter	HKDC1 inh	HKDC1 act conf2
CC1=NOC(=O)/C1=C\c1ccc(-c2ccc(Cl)cc2Cl)o1	-	-	-	-	54	-
CC(OC(=O)c1cc(O)c2ccccc2c1O)C(=O)Nc1ccc(C(N)=O)cc1 (stereo not drawn)	.	.	.	.	39	-
N=C1N(c2ccccc2)C(=S)C(=Nc2ccccc2)N1c1ccccc1	.	.	.	.	-	-
Cc1cc(C)n(-c2ccc(NC(=O)C3CCN(Cc4cc(C)c(C)o4)CC3)cc2)n1	.	.	.	.	41	-
O=C1C=C(c2c(O)ccc3ccccc23)c2ccccc2C1=O	.	.	.	.	93	-
CCOC(=O)c1ccc(NC2=CC(=O)C(=O)c3ccccc32)cc1	-	-	-	-	-	-
O=C(NCCc1ccccc1)C(c1cccs1)N(C(=O)CCl)c1ccc(Cl)cc1 (stereo not drawn)	-	-	-	-	37	-
O=C(C1CC1)N1CCc2cc(Br)c(S(=O)(=O)N3CCCCCC3)cc21	.	.	.	.	-	.
COc1ccc(-c2cc3ccccc3[nH]2)cc1	.	.	.	.	39	-
Cc1ccc2nc(N3C(=O)C(O)=C(C(=O)c4ccc(C)o4)C3c3ccco3)sc2c1 (stereo not drawn)	.	.	.	.	-	.
CC(C)(C)c1nnc(N/N=C/c2cc(Br)ccc2O)n(N)c1=O	-	-	-	-	-	-49
O=C(CSc1n[nH]c(-c2cccnc2)n1)Nc1ccc([N+](=O)[O-])cc1Br	.	.	.	.	46	-
CCOC(=O)CN1C(=O)S/C(=C/c2ccc(OCc3ccc(C(=O)O)cc3)cc2)C1=O	.	.	.	.	-	.
O=C1NC(=S)N/C1=C/c1cc2c(cc1[N+](=O)[O-])OCO2	.	.	.	.	-	-37
CCN(Cc1ccc(OC)c(F)c1)C(=O)/C=C/c1ccc(S(=O)(=O)N2CCOCC2)cc1	.	.	.	.	-	.
Cc1cc(C)c(S(=O)(=O)/N=C2\C=C(Nc3ccc(C(=O)O)cc3)C(=O)c3ccccc32)c(C)c1	.	.	.	.	41	-
C[C@]12c3[nH]c4ccc(Cl)cc4c3CCN1C(=O)[C@@H](CC(=O)NCc1cccc(C(F)(F)F)c1)C[C@@H]2C(=O)N1CCOCC1	.	.	.	.	-	-
C=CCOc1ccc(C=NNc2ccc(S(=O)(=O)Nc3ccccc3C(=O)O)cc2[N+](=O)[O-])cc1OC	.	.	.	.	51	-
CCOc1ccc(NC(=O)Nc2ccc3nsnc3c2)cc1	-	-	-	-	-	.
Cc1ccc(NC(=O)CN2C(=O)S/C(=C\c3cccn3-c3cccc(C(=O)O)c3)C2=O)c(C)c1	-	-	-	-	-	-
O=C(O)c1ccc(NC2=C/C(=N/S(=O)(=O)c3ccccc3)c3ccccc3C2=O)cc1	-	-	-	-	72	-
Cn1c2ccccc2c(=O)c2c(=O)n(-c3ccccc3)c(C3CCCCC3)nc21	-	-	-	-	43	-
Cc1cc(=O)nc2c3ccccc3n(CC(=O)Nc3ccccc3Br)n12	.	.	.	.	-	.
CC(C)(C)n1[nH]c2c3c(ccc2c1=O)C(=O)c1ccccc1C3=O	-	-	-	-	42	-
COc1c2ccoc2cc2oc(C)cc(=O)c12	.	.	.	.	-	.
O=[N+]([O-])c1ccc(Sc2ccccc2)nc1	-	-	-	-	-	.
COC(=O)CCC(=O)Nc1sc(Cc2ccccc2)c(C)c1C(N)=O	-	.	.	-	-	-
O=C1/C(=C\c2ccc(Cl)c(Cl)c2)CN(C(=O)CCN2CCOCC2)C/C1=C/c1ccc(Cl)c(Cl)c1	.	.	.	.	61	-
S=c1nc2ccccc2c2nc(-c3ccccc3Cl)[nH]n12	.	.	.	.	-	.
